pIC50: −log10 of the molar value.
Assays:
Trypanosoma cruzi = experiment: Antitrypanosomal activity against intracellular amastigotes stage of recombinant Trypanosoma cruzi Tulahuen expressing beta galactosidase infected in NIH/3T3 cells assessed as growth inhibition after 4 days by HTS-ready assay; format: functional, organism-based; settings: NIH3T3, 96 h; for pIC50: read-out: IC50; for IC50: read-out: pIC50 (converted)
How it was run: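 NIH-3T3 fibroblasts were mixed 1:1 with β-galactosidase-expressing Tulahuen trypomastigotes from LLC-MK2 culture supernatants, at 1x10^3 cells/well, onto pre-dispensed compounds (50 to 0.00085 μM, DMSO ≤0.5%). Cultures were held 4 days at 37 °C, 5% CO2. Resorufin-β-D-galactopyranoside (5 µM in PBS with Igepal) was added for 4 h at room temperature, and fluorescence was read at 531/595 nm. Untreated parasites served as negative control.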

[1] = Cytotoxicity against mouse NIH/3T3 cells after 4 days by CellTiter-Glo luminiscence assay; format: cell-based, NIH3T3; settings: read-out: TC50
How it was run: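 Mouse embryonic fibroblasts were seeded at 1x10^3 cells/well onto pre-dispensed compounds (top concentration 100 μM) for 4 days at 37 °C, 5% CO2. Controls were 0.5% DMSO (100% viable) and amphotericin B 50 μM (100% toxicity). Viability was measured as ATP by CellTiter-Glo luminescence at room temperature. TC50 was obtained by nonlinear regression.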

HepG2 = experiment: Cytotoxicity against human HepG2 cells 48 hrs by CellTiter-Glo luminiscence assay; format: functional; settings: HepG2, 48 h, read-out: TC50 (the source's name)
How it was run: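 Human hepatoma cells were plated at 3,000 cells/well onto pre-dispensed compounds, handled as for the fibroblast assay, and incubated 48 h at 37 °C, 5% CO2. ATP-based viability was read by CellTiter-Glo luminescence after room-temperature incubation. TC50 was obtained by nonlinear regression.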

Compound | pIC50 (Trypanosoma cruzi) | IC50 (Trypanosoma cruzi) | CC50 at 96 h [1] | CC50 (HepG2)
NC(=S)N/N=C/CSc1ccccc1 | 5.03 | 9330 nM | 3.55 µM | > 100 µM
C/C(=N\Nc1nc(-c2ccccc2)cs1)c1ccccn1 | 5.95 | 1120 nM | 3.89 µM | 91.2 µM
O=[N+]([O-])c1ccc(-c2csc(N/N=C/c3ccccn3)n2)cc1 | 4.96 | – | > 50.1 µM | > 100 µM
C(=N\Nc1nc(-c2ccccc2)cs1)/c1ccccn1 | 5.66 | 2190 nM | 17 µM | > 100 µM
Cc1ccc(-c2csc(N/N=C/c3ccccn3)n2)cc1 | 5.58 | 2630 nM | 43.6 µM | > 100 µM
Brc1ccc(-c2csc(N/N=C/c3ccccn3)n2)cc1 | 5.65 | 2240 nM | 14.1 µM | > 100 µM
Cc1sc(N/N=C/c2ccccn2)nc1-c1ccc(Br)cc1 | 5.86 | 1380 nM | 18.6 µM | > 100 µM
Fc1ccc(-c2csc(N/N=C/c3ccccn3)n2)cc1 | 5.64 | 2290 nM | > 50.1 µM | 18.2 µM
COc1ccc(-c2csc(N/N=C/c3ccccn3)n2)cc1 | 5.57 | 2690 nM | 11.5 µM | > 100 µM
Clc1ccc(-c2csc(N/N=C/c3ccccn3)n2)c(Cl)c1 | 5.98 | 1050 nM | 14.5 µM | > 100 µM
Clc1ccc(-c2csc(N/N=C/c3ccccn3)n2)cc1Cl | 6.10 | 794 nM | 10.7 µM | > 100 µM
C/C(=N\Nc1nc(-c2ccc(C)cc2)cs1)c1ccccn1 | 5.77 | 1700 nM | 4.47 µM | > 100 µM
C/C(=N\Nc1nc(-c2ccc(Br)cc2)cs1)c1ccccn1 | 6.00 | 1000 nM | 3.98 µM | 85.1 µM
C/C(=N\Nc1nc(-c2ccc(Br)cc2)c(C)s1)c1ccccn1 | 5.87 | 1350 nM | 2 µM | > 100 µM
C/C(=N\Nc1nc(-c2ccc(F)cc2)cs1)c1ccccn1 | 5.88 | 1320 nM | 4.9 µM | 91.2 µM
COc1ccc(-c2csc(N/N=C(\C)c3ccccn3)n2)cc1 | 5.65 | 2240 nM | 3.47 µM | > 100 µM
C/C(=N\Nc1nc(-c2ccc(Cl)cc2Cl)cs1)c1ccccn1 | 5.81 | 1550 nM | 2 µM | > 100 µM
C/C(=N\Nc1nc(-c2ccc(Cl)c(Cl)c2)cs1)c1ccccn1 | 5.90 | 1260 nM | 2.34 µM | > 100 µM
C/C(=N\Nc1nc(-c2cccc([N+](=O)[O-])c2)cs1)c1ccccn1 | 6.05 | 891 nM | 3.63 µM | > 100 µM
C/C(=N\Nc1nc(-c2ccc([N+](=O)[O-])cc2)cs1)c1ccccn1 | 5.90 | 1260 nM | 20.9 µM | > 100 µM
C/C(=N\N=C1\SC(C)C(=O)N1c1ccccc1)c1ccc(Cl)c(Cl)c1 (stereo not drawn) | < 4.30 | – | > 50.1 µM | > 100 µM
C/C(=N\N=C1\SC(C(C)C)C(=O)N1c1ccccc1)c1ccc(Cl)c(Cl)c1 (stereo not drawn) | < 4.30 | – | > 50.1 µM | > 100 µM

Compound | pIC50 (Trypanosoma cruzi) | IC50 (Trypanosoma cruzi) | CC50 at 96 h [1] | CC50 (HepG2)
NC(=S)N/N=C/CSc1ccccc1Cl | 5.51 | 3090 nM | > 50.1 µM | > 100 µM
NC(=S)N/N=C/CSc1ccc(Cl)cc1 | 5.68 | 2090 nM | 39.8 µM | 75.9 µM
COc1ccc(SC/C=N/NC(N)=S)cc1 | 4.76 | 17400 nM | 0.52 µM | > 100 µM
Cc1ccc(C)c(SC/C=N/NC(N)=S)c1 | 5.49 | 3240 nM | 20.9 µM | > 100 µM
CC/C(=N\Nc1nc(-c2ccccc2)cs1)c1cccc(Br)c1 | 4.74 | 18200 nM | 26.3 µM | > 100 µM
Cc1ccccc1SC/C=N/NC(N)=S | 5.31 | 4900 nM | > 50.1 µM | > 100 µM
CC/C(=N\Nc1nc(-c2ccc(C)cc2)cs1)c1cccc(Br)c1 | 4.58 | 26300 nM | > 50.1 µM | > 100 µM
CC/C(=N\Nc1nc(-c2ccc(OC)cc2)cs1)c1cccc(Br)c1 | 4.52 | 30200 nM | > 50.1 µM | > 100 µM
C/C(=N\Nc1nc(-c2ccc(Cl)cc2)cs1)c1ccccn1 | 5.98 | 1050 nM | 5.25 µM | > 100 µM
NC(=S)N/N=C/CSc1ccc(Br)cc1 | 5.79 | 1620 nM | 28.8 µM | 53.7 µM
COc1ccc(-c2csc(N/N=C(\C)c3ccc(Cl)c(Cl)c3)n2)cc1 | 4.77 | 17000 nM | > 50.1 µM | > 100 µM
C/C(=N\Nc1nc(-c2cccc3ccccc23)cs1)c1ccccn1 | 6.03 | 933 nM | 4.47 µM | > 100 µM
C/C(=N\Nc1nc(-c2ccc(F)cc2)cs1)c1ccc(Cl)c(Cl)c1 | 4.79 | 16200 nM | 28.2 µM | > 100 µM
Cc1cccc(SC/C=N/NC(N)=S)c1 | 5.49 | 3240 nM | > 50.1 µM | > 100 µM
NC(=S)N/N=C/CSc1cc(Cl)ccc1Cl | 5.59 | 2570 nM | > 50.1 µM | > 100 µM
C/C(=N\Nc1nc(C)cs1)c1ccc(Cl)c(Cl)c1 | 5.08 | 8320 nM | 38.9 µM | > 100 µM
C(=N\Nc1nc(-c2cccc3ccccc23)cs1)/c1ccccn1 | 5.47 | 3390 nM | 7.24 µM | > 100 µM
C/C(=N\Nc1nc(-c2ccccc2)c(C)s1)c1ccc(Cl)c(Cl)c1 | 5.31 | 4900 nM | 28.2 µM | > 100 µM
CC/C(=N\Nc1nc(-c2ccc(Br)cc2)c(C)s1)c1cccc(Br)c1 | 4.61 | 24500 nM | 33.1 µM | > 100 µM
NC(=S)N/N=C/CSc1ccc(F)cc1 | 5.23 | 5890 nM | > 50.1 µM | > 100 µM
CC/C(=N\Nc1nc(-c2cccc([N+](=O)[O-])c2)cs1)c1cccc(Br)c1 | 4.64 | 22900 nM | 38 µM | > 100 µM
Cc1ccc(SC/C=N/NC(N)=S)cc1 | 5.19 | 6460 nM | > 50.1 µM | > 100 µM
